Published values gathered from unrelated publications.
Each line is one published result; the experiments were not run side by side.
Target: Insulin receptor (INSR, Homo sapiens, UniProt P06213)
Effect on: enzyme activity
Action: inhibitor

CCCOc1ccc(OC)c(F)c1C(=O)c1ccc(C(=O)N[C@@H]2CNC[C@H]2NC(=O)c2ccc3[nH]ncc3c2)cc1 — remaining activity (10 µM): 101%
Nc1nc(NC2CCCCC2)sc1C(=O)c1ccccc1 — remaining activity (10 µM): 75%
Cc1[nH]c(/C=C2\C(=O)Nc3ccc(F)cc32)c(C)c1C(=O)N[C@H]1CCN(C(=O)N(C)C)C1 — remaining activity (1 µM): 87%
CC(C)(C)c1nc2c(s1)c1nc(N)ncc1c1ccc(NS(=O)(=O)c3c(F)cccc3F)c(F)c12 — remaining activity (radiometric; 1 µM): 112%
COc1cc(Cl)c(C(=O)N[C@@H](CN[C@H]2CC[C@@H](N)CC2)Cc2ccc(C#N)cc2)cc1-c1ccc(CN[C@H](C)c2ccc(C)cc2)o1 — remaining activity (1 µM): 97%
COc1cc(Nc2cnc(C#N)c(O[C@H](C)CN(C)C)n2)ncc1-c1cnn(C)c1 — remaining activity (radiometric; 1 µM): 98%
CCN(CC)c1ccc(C2=NNC(=O)CC2C)cc1[N+](=O)[O-] (stereo not drawn) — remaining activity (10 µM): 94%
Nc1nc(Nc2ccccc2)sc1C(=O)c1c(F)cccc1F — remaining activity (10 µM): 88%
Cn1c(=O)n(-c2ccc(C(C)(C)C#N)cc2)c2c3cc(-c4cnc5ccccc5c4)ccc3ncc21 — remaining activity (10 µM): 99%
Cc1cnc(NC2CCOCC2)nc1-n1cnc(C(=O)NC(CN)c2cc(F)cc(Cl)c2)c1 (stereo not drawn) — remaining activity (radiometric; 1 µM): 103%
Oc1cccc(-c2nc(N3CCOCC3)c3oc4ncccc4c3n2)c1 — remaining activity (10 µM): 80%
O=C(Nc1cnn(-c2csc(C(=O)NC3COC3)c2)c1)Nc1ccccc1Cl — remaining activity (5 µM): 98.4%
